Reference: ChEMBL document CHEMBL2062435, “Synthesis and in vitro antibacterial activity of gemifloxacin derivatives containing a substituted benzyloxime moiety” (2012)

System: Enterococcus faecium
Assay: Antimicrobial activity against Enterococcus faecium 10-9 after 18-24 hrs by two-fold serial dilution method
Type: functional
Method in brief: (§1)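 Agar-medium twofold serial dilution against Gram-positive and Gram-negative strains; MIC taken as the lowest compound concentration giving complete inhibition of bacterial growth after incubation at 35 °C for 18-24 h.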

Row | SMILES | MIC [µg/mL]
1 | COc1cccc(CO/N=C2\CN(c3nc4c(cc3F)c(=O)c(C(=O)O)cn4C3CC3)CC2CN)c1OC.CS(=O)(=O)O (racemic) | 4

System: Pseudomonas aeruginosa
Assay: Antimicrobial activity against extended spectrum beta-lactamases-producing Pseudomonas aeruginosa 10-20 after 18-24 hrs by two-fold serial dilution method
Type: functional
Method in brief: as §1

Row | SMILES | MIC [µg/mL]
2 | COc1cccc(CO/N=C2\CN(c3nc4c(cc3F)c(=O)c(C(=O)O)cn4C3CC3)CC2CN)c1OC.CS(=O)(=O)O (racemic) | 8

System: Klebsiella pneumoniae
Assay: Antimicrobial activity against extended spectrum beta-lactamases-producing Klebsiella pneumoniae 10-3 after 18-24 hrs by two-fold serial dilution method
Type: functional
Method in brief: as §1

Row | SMILES | MIC [µg/mL]
3 | COc1cccc(CO/N=C2\CN(c3nc4c(cc3F)c(=O)c(C(=O)O)cn4C3CC3)CC2CN)c1OC.CS(=O)(=O)O (racemic) | > 128

System: Escherichia coli
Assay: Antimicrobial activity against extended spectrum beta-lactamases-producing Escherichia coli 10-3 after 18-24 hrs by two-fold serial dilution method
Type: functional
Method in brief: as §1

Row | SMILES | MIC [µg/mL]
4 | COc1cccc(CO/N=C2\CN(c3nc4c(cc3F)c(=O)c(C(=O)O)cn4C3CC3)CC2CN)c1OC.CS(=O)(=O)O (racemic) | 32

System: Staphylococcus aureus
Assay: Antimicrobial activity against extended spectrum beta-lactamases-producing methicillin-sensitive Staphylococcus aureus 10-14 after 18-24 hrs by two-fold serial dilution method
Type: functional
Method in brief: as §1

Row | SMILES | MIC [µg/mL]
5 | COc1cccc(CO/N=C2\CN(c3nc4c(cc3F)c(=O)c(C(=O)O)cn4C3CC3)CC2CN)c1OC.CS(=O)(=O)O (racemic) | 0.06

System: Pseudomonas aeruginosa
Assay: Antimicrobial activity against extended spectrum beta-lactamases-producing Pseudomonas aeruginosa 10-18 after 18-24 hrs by two-fold serial dilution method
Type: functional
Method in brief: as §1

Row | SMILES | MIC [µg/mL]
6 | COc1cccc(CO/N=C2\CN(c3nc4c(cc3F)c(=O)c(C(=O)O)cn4C3CC3)CC2CN)c1OC.CS(=O)(=O)O (racemic) | 4

System: Staphylococcus epidermidis
Assay: Antimicrobial activity against extended spectrum beta-lactamases-producing methicillin-sensitive Staphylococcus epidermidis 10-11 after 18-24 hrs by two-fold serial dilution method
Type: functional
Method in brief: as §1

Row | SMILES | MIC [µg/mL]
7 | COc1cccc(CO/N=C2\CN(c3nc4c(cc3F)c(=O)c(C(=O)O)cn4C3CC3)CC2CN)c1OC.CS(=O)(=O)O (racemic) | 0.25

System: Enterococcus faecalis
Assay: Antimicrobial activity against Enterococcus faecalis 10-5 after 18-24 hrs by two-fold serial dilution method
Type: functional
Method in brief: as §1

Row | SMILES | MIC [µg/mL]
8 | COc1cccc(CO/N=C2\CN(c3nc4c(cc3F)c(=O)c(C(=O)O)cn4C3CC3)CC2CN)c1OC.CS(=O)(=O)O (racemic) | 0.25

System: Staphylococcus epidermidis
Assay: Antimicrobial activity against extended spectrum beta-lactamases-producing methicillin-resistant Staphylococcus epidermidis 10-10 after 18-24 hrs by two-fold serial dilution method
Type: functional
Method in brief: (§2)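 Agar twofold serial dilution MIC against clinical isolates. MIC was taken as the lowest concentration giving complete inhibition of bacterial growth after incubation at 35 °C for 18-24 h.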

Row | SMILES | MIC [µg/mL]
9 | COc1cccc(CO/N=C2\CN(c3nc4c(cc3F)c(=O)c(C(=O)O)cn4C3CC3)CC2CN)c1OC.CS(=O)(=O)O (racemic) | 0.5

System: Escherichia coli
Assay: Antimicrobial activity against Escherichia coli ATCC 25922 after 18-24 hrs by two-fold serial dilution method
Type: functional
Method in brief: as §1

Row | SMILES | MIC [µg/mL]
10 | COc1cccc(CO/N=C2\CN(c3nc4c(cc3F)c(=O)c(C(=O)O)cn4C3CC3)CC2CN)c1OC.CS(=O)(=O)O (racemic) | 0.125

System: Pseudomonas aeruginosa
Assay: Antimicrobial activity against extended spectrum beta-lactamases-producing Pseudomonas aeruginosa 10-9 after 18-24 hrs by two-fold serial dilution method
Type: functional
Method in brief: as §1

Row | SMILES | MIC [µg/mL]
11 | COc1cccc(CO/N=C2\CN(c3nc4c(cc3F)c(=O)c(C(=O)O)cn4C3CC3)CC2CN)c1OC.CS(=O)(=O)O (racemic) | 4

System: Staphylococcus aureus
Assay: Antimicrobial activity against extended spectrum beta-lactamases-producing methicillin-resistant Staphylococcus aureus 10-11 after 18-24 hrs by two-fold serial dilution method
Type: functional
Method in brief: as §2

Row | SMILES | MIC [µg/mL]
12 | COc1cccc(CO/N=C2\CN(c3nc4c(cc3F)c(=O)c(C(=O)O)cn4C3CC3)CC2CN)c1OC.CS(=O)(=O)O (racemic) | 1

System: Staphylococcus aureus
Assay: Antimicrobial activity against methicillin-resistant Staphylococcus aureus clinical isolate after 18-24 hrs by two-fold serial dilution method
Type: functional
Method in brief: as §2

Row | SMILES | MIC50 [µg/mL] | MIC90 [µg/mL]
13 | COc1cccc(CO/N=C2\CN(c3nc4c(cc3F)c(=O)c(C(=O)O)cn4C3CC3)CC2CN)c1OC.CS(=O)(=O)O (racemic) | 1 | 4

System: Escherichia coli
Assay: Antimicrobial activity against extended spectrum beta-lactamases-producing Escherichia coli 10-2 after 18-24 hrs by two-fold serial dilution method
Type: functional
Method in brief: as §1

Row | SMILES | MIC [µg/mL]
14 | COc1cccc(CO/N=C2\CN(c3nc4c(cc3F)c(=O)c(C(=O)O)cn4C3CC3)CC2CN)c1OC.CS(=O)(=O)O (racemic) | > 128

System: Escherichia coli
Assay: Antimicrobial activity against Escherichia coli 10-2 after 18-24 hrs by two-fold serial dilution method
Type: functional
Method in brief: as §1

Row | SMILES | MIC [µg/mL]
15 | COc1cccc(CO/N=C2\CN(c3nc4c(cc3F)c(=O)c(C(=O)O)cn4C3CC3)CC2CN)c1OC.CS(=O)(=O)O (racemic) | 16

System: Enterococcus faecium
Assay: Antimicrobial activity against Enterococcus faecium 10-5 after 18-24 hrs by two-fold serial dilution method
Type: functional
Method in brief: as §1

Row | SMILES | MIC [µg/mL]
16 | COc1cccc(CO/N=C2\CN(c3nc4c(cc3F)c(=O)c(C(=O)O)cn4C3CC3)CC2CN)c1OC.CS(=O)(=O)O (racemic) | 4

System: Escherichia coli
Assay: Antimicrobial activity against extended spectrum beta-lactamases-producing Escherichia coli 10-4 after 18-24 hrs by two-fold serial dilution method
Type: functional
Method in brief: as §1

Row | SMILES | MIC [µg/mL]
17 | COc1cccc(CO/N=C2\CN(c3nc4c(cc3F)c(=O)c(C(=O)O)cn4C3CC3)CC2CN)c1OC.CS(=O)(=O)O (racemic) | 2

System: Streptococcus pneumoniae
Assay: Antimicrobial activity against extended spectrum beta-lactamases-producing Streptococcus pneumoniae 10-1 after 18-24 hrs by two-fold serial dilution method
Type: functional
Method in brief: as §1

Row | SMILES | MIC [µg/mL]
18 | COc1cccc(CO/N=C2\CN(c3nc4c(cc3F)c(=O)c(C(=O)O)cn4C3CC3)CC2CN)c1OC.CS(=O)(=O)O (racemic) | 0.125
